A short description of data set [1]: folding enthalpy; higher = less favourable; fluorescence melt of hairpins on a sequencing array, two-state fit. To be noted: sodium 0.088 M. A digest of the protocol:
(§1)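 Two-state fits, bootstrapped, provided melting temperature and folding enthalpy from Cy3 fluorescence normalised to pre-quench Cy3 and to control constructs. Library hairpins with annealed Cy3 and quencher oligos were imaged on a sequenced MiSeq flow cell in 50 mM Na-HEPES pH 8.0, 25 mM NaCl, at 2.5 °C intervals up to 60 °C. Four replicates were combined with inverse-variance weighting. A 9.35 °C upward shift was applied to fitted temperatures to match UV melts.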

Data set [2] can be described thus: melting temperature; fluorescence melt of hairpins on a sequencing array, two-state fit, raised by 9.35 °C to match UV melts. To be noted: sodium 0.088 M. A digest of the protocol: as §1

For ATACAGAAATGTAT (((((....))))), the folding enthalpy in data set [1] was -10.4 kcal/mol. Moreover, the Tm in data set [2] stood at 25.3 °C.
In the same order, the values of GCGTTCGCGAAAGCGCGC (((..(((....)))))) are -19.3 kcal/mol and 52.7 °C.
For GCCAGAGGAAACTCTGGC (((((((....))))))) the same measures were -44.8 kcal/mol and 69.1 °C.
In the same order, the values of GCCAACGGAAACATTGGC (((((.(....).))))) are -31.9 kcal/mol and 44.1 °C.
Regarding GCCTTGCGAAAGCGTGGC (((..((....))..))), the folding enthalpy in data set [1] is -22.8 kcal/mol. The Tm in data set [2] turned out to be 60.3 °C.
For GGAAACGAAAGTTCCTCC ((((((....)))..))) the same measures were -18.3 kcal/mol and 44.1 °C.
In the same order, the values of GACAACGGAAACGTTATC ((.((((....)))).)) are -21 kcal/mol and 31.5 °C.
In the same order, the values of GTCGTGACGAAAGTCGAC (((..(((....)))))) are -16.6 kcal/mol and 46.3 °C.
On to GATAGCGAAAGCTGAATC ((((((....)))..))), for which, in data set [1], the folding enthalpy is -10.9 kcal/mol. Moreover, the Tm in data set [2] was 27 °C.
Regarding GCCCGCGAAAGCGACGGC ((((((....)))..))), the folding enthalpy in data set [1] was -22.3 kcal/mol. Also, the Tm in data set [2] stood at 54.9 °C.
For GTTGAGCGAAAGCTTAAC (((.(((....))).))) the same measures were -26.4 kcal/mol and 52.4 °C.
Consider GATCAAGGAAACTCGATC ((((.((....)).)))), for which the folding enthalpy in data set [1] is -17.2 kcal/mol. Also, the Tm in data set [2] came out at 28.4 °C.
On to GCCAGGCGAAAGCCGCGC ((..(((....)))..)), for which the folding enthalpy in data set [1] is -18 kcal/mol. Further, the Tm in data set [2] came to 58.4 °C.
In the same order, the values of GATCTAGTCCTAGATC ((((((....)))))) are -31.9 kcal/mol and 47.4 °C.
In the same order, the values of GATCCTGGAAACGGGATC (((((.(....).))))) are -42.8 kcal/mol and 50.9 °C.
In the same order, the values of GCCGCCGAAAGGCAGGGC ((((((....)))..))) are -20.3 kcal/mol and 66.8 °C.
In the case of GTAGTCCGAAAGGATTAC (((.(((....))).))), in data set [1], the folding enthalpy was -34.5 kcal/mol. Besides, the Tm in data set [2] was found to be 49.4 °C.
In the same order, the values of GCTGAAGGAAACTCCAGC ((((.((....)).)))) are -27.8 kcal/mol and 40.7 °C.
For TCCGTGAAAACGGA (((((....))))) the same measures were -18 kcal/mol and 53.8 °C.
Take GGAATGCGAAAGCACTCC (((.(((....))).))): the folding enthalpy in data set [1] is -23.6 kcal/mol. The Tm in data set [2] stood at 48.3 °C.
For the sequence GATAAAGAAATTTATC ((((((....)))))), the folding enthalpy in data set [1] is -15.9 kcal/mol. The Tm in data set [2] was determined as 27.6 °C.
On to GACGACGAAAGTCTGGTC ((((((....)))..))), for which the folding enthalpy in data set [1] is -21.8 kcal/mol. In addition, the Tm in data set [2] is 41.2 °C.
For GTCTCTGAAAAGAGAC ((((((....)))))) the same measures were -33.4 kcal/mol and 58.1 °C.
In the same order, the values of TACGAGAAATCGTA (((((....))))) are -14.9 kcal/mol and 37.5 °C.
For GTATGCGGAAACGTATGC (.((.((....)).)).) the same measures were -18 kcal/mol and 32.2 °C.
Turning to GGAGTGGCGAAAGCCTCC (((..(((....)))))), in data set [1], the folding enthalpy is -15 kcal/mol. For the same sequence, in data set [2], the Tm is 44 °C.
In the same order, the values of GCTCCAGGAAACTAGAGC ((((.((....)).)))) are -25.4 kcal/mol and 36.5 °C.
Turning to GTATATGGAAACGTATAC (((((.(....).))))), the folding enthalpy in data set [1] was -24.4 kcal/mol. Moreover, the Tm in data set [2] worked out at 35.2 °C.
For GCCATGCGAAAGCGTAGC ((.(.((....)).).)) the same measures were -11.2 kcal/mol and 37 °C.
TACTCGAAAGAGTA (((((....))))): in data set [1], the folding enthalpy was -18.1 kcal/mol. Moreover, the Tm in data set [2] worked out at 47.1 °C.
For CGTACGGAAACGTATACG ((((((....)))..))) the same measures were -17.6 kcal/mol and 35.5 °C.
In the same order, the values of CGTCTCGGAAACGAAACG (((.(((....))).))) are -32.4 kcal/mol and 38.5 °C.
For GCTGTTACGAAAGTAAGC (((..(((....)))))) the same measures were -21.1 kcal/mol and 37.8 °C.
Regarding GTTAGCGCGAAAGCGAAC (((..(((....)))))), the folding enthalpy in data set [1] was -6.83 kcal/mol. In addition, the Tm in data set [2] came out at 27.7 °C.
For GATCGTTCATACGATC ((((((....)))))) the same measures were -46.9 kcal/mol and 54.9 °C.
For GATCGCCGAAAGGCAATC (((.(((....))).))) the same measures were -17.1 kcal/mol and 44.8 °C.
For GAAACCGAAAGGTTTTC ((((((....))).))) the same measures were -17.3 kcal/mol and 50.6 °C.

(Values after the array DNA melting data of Ke et al. (doi:10.1101/2024.01.08.574731).)
